Screening results from PubChem BioAssay.
This is a sample that favours compounds with a hit; in the whole collection about 3.8% have one here.
XiGFP reactiv: activators of inactive X chromosome reactivation, primary screen, imaging, XiGFP fibroblasts, GFP high-content imaging, set 2. XiGFP mouse fibroblasts, % GFP-positive cells imaging, 3 d; cells co-treated with 5-aza-dC sensitizer; scaled so ellipticine positive control = 100%. activation, % at 7.58 µM. 360,000 compounds, 0.055% hits. AID 743238, 2013;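 active = mean normalized replicate activation at least 10% and every replicate at or above 10%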;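 also: 0% = median of on-plate neutral control wells and 100% = ellipticine 6 µM median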
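assay system = SV40-immortalized XiGFP fibroblast cells, line 68-5-11 | buffer or medium = DMEM plus 5-aza-dC sensitizer | doses = single-point pinned compound dosing | times = 3-day compound exposure, then 15 min fixation at room temperature | benchmarks = positive control ellipticine, 6 µM final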
DENV2 CPE rescue: inhibitors of DENV2 cytopathic effect, primary screen, cell-based, plate reader, single concentration. DENV2-infected cells, cytopathic effect rescue. CPE inhibition, % at 9.99 µM. 350,000 compounds, 1.7% hits; in the data active = CPE inhibition above about 20%, passing the limit was not always enough; tested in BHK-21 cells;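 also: 0% = median of neutral control wells and 100% = median of positive control wells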
FN deposit inh: inhibitors of fibronectin matrix deposition, primary screen, AH1F cells, Alexa488-fibronectin fluorescence, plate reader | AID 743247, 2014 | inhibition, % at 12.6 µM | AH1F fibroblasts, overnight | 350,000 compounds, 0.086% hits;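 active = mean inhibition across replicates of 30% or more, regardless of how many single replicates reach that level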;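 also: positive control wells lacked labelled fibronectin entirely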
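Assay system: AH1F fibroblasts / Quantity: 10000 cells per well / Medium: DMEM plus 2% serum, read in PBS / Reagent: labelled fibronectin 24 nM / Dosing: single dose, pinned / Times: 1 h cell attachment, overnight exposure to compound and label / Signal: fluorescence, ex 485 nm, em 525 nm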
FGF22 binding: binders of human FGF22 protein, primary screen, FGF22 synaptogenesis inhibitor project, biophysical, thermal shift, single point; Fibroblast growth factor 22 (Homo sapiens), Q9HCT0; recombinant FGF22 thermal shift, SYPRO orange fluorescence; percent of sucrose octasulfate shift, DMSO zero; activity (Tm shift, normalised), % at 9.99 µM; 340,000 compounds, 1.5% hits; AID 651658, 2012;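 active = mean Tm shift, scaled 0 neutral to 100 positive control, at about 1.3% or above, every replicate too, limit read from the data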
ARNT TACC3 PPI: disruptors of ARNT/TACC3 protein interaction, primary screen, biochemical, AlphaScreen, single concentration; Transforming acidic coiled-coil-containing protein 3 (Homo sapiens), Q9Y6A5; AlphaScreen His-ARNT PAS-B/GST-TACC3 binding, luminescence; TACC3 fragment carries E629A point mutation; inhibition, % at 9.99 µM; 390,000 compounds, 0.66% hits; AID 623870, 2012;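 active = mean inhibition of replicates at least 50% and at least half of replicates each reaching 50%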;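 also: 0% = complete ARNT plus TACC3 wells and 100% = ARNT alone without TACC3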
SIRT5 inh: SIRT5 desuccinylase inhibitors, primary screen, biochemical, fluorescence imaging, single point, set 5. NAD-dependent protein deacylase sirtuin-5, mitochondrial (Homo sapiens), Q9NXA8. Purified SirT5, succinyl-peptide AMC, trypsin-coupled fluorescence. inhibition, % at 15 µM. 330,000 compounds, 1.1% hits. AID 652115, 2013; in the data active = inhibition above about 15%
Target sequence (Q9NXA8 whole entry, looked up): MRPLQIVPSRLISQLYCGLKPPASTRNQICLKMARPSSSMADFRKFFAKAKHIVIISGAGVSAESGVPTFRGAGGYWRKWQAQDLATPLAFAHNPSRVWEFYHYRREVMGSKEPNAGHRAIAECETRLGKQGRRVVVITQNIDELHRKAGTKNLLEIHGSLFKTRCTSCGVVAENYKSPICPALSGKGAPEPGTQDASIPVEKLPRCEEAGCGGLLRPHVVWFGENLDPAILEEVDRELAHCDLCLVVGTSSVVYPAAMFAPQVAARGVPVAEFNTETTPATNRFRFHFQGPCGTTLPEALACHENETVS
An asterisk follows results filed as active; u = inconclusive; x = no result given.

SMILES	XiGFP reactiv	DENV2 CPE rescue	FN deposit inh	FGF22 binding	ARNT TACC3 PPI	SIRT5 inh
COC(=O)[C@H]1[C@H](CO)[C@H]2Cn3c(ccc(C4=CCCC4)c3=O)[C@@H]1N2CC1CCCC1	0	15	x	x	x	-5
Cc1cccc(S(=O)(=O)N2[C@@H]3c4ccc(-c5ccc(F)cc5)c(=O)n4C[C@H]2[C@H](CO)[C@H]3C(=O)O)c1	0	x	x	x	x	x
N#Cc1cn(C2OC(CO)C(O)C2O)c2ncnc(N)c12 (centres undefined)	0	7	7	0	-10	1
OC[C@H]1Nc2ccc(C#Cc3cccnc3)cc2[C@H]2NCC[C@H]21	0	12	-1	x	x	-10
CN1C[C@@H]2N[C@H](C1)C2c1ccc(Br)cc1 (some centres undefined)	0	x	-5	x	x	x
CCN(CC)C(=O)c1ccc(NC(=O)COc2ccccc2F)cc1	0	x	5	41	-17	21*
CCN1C[C@]2(COC)CC[C@H](OC)[C@@]34C5C[C@H]6C(=O)C5[C@](O)(C[C@H]6OC)[C@@](O)(C(OC)C23)[C@@H]14 (some centres undefined)	x	44*	x	0	-2	x
OCCNCCc1c[nH]c2ccc(OCc3ccccc3)cc12	0	-1	3	0	-1	20*
O=C(NCc1cccnc1)Nc1ccccc1Cl	0	9	x	0	2	-2
Cc1ccc(N2Cc3ccccc3C2=N)cc1[N+](=O)[O-]	0	x	2	0	0	26*
Cc1ccc(OC(=O)N(C)C[C@H]2OCc3ccccc3-c3c(n(C)c4ccccc34)C(=O)N([C@H](C)CO)C[C@H]2C)cc1	0	11	-5	0	x	6
C=C1C(C)C2C(Cc3ccccc3)NC(=O)C23C(OC(C)=O)C=CC(C)(O)CC(C)CC=CC3C1O (centres undefined)	0	6	45*	0	13	-4
CC=Cc1ccc2n(c1=O)C[C@H]1[C@H](CO)[C@@H](C(=O)OC)[C@@H]2N1C(=O)CC1CC1 (mixture of isomers)	2	x	x	0	-3	-10
COc1ccc(CC(=O)N(CCN(C)C)CC2CCCN(Cc3ccccc3F)C2)cc1 (centres undefined)	0	27*	-4	0	7	1
CN1CCN(c2ccc([N+](=O)[O-])c3no[n+]([O-])c23)CC1	1	-2	8	0	38*	-6
COC(=O)[C@H]1N[C@H]2c3ccc(C4=CCCC4)c(=O)n3C[C@H]2[C@@H]1CO	1	128*	x	0	-1	-6
Cc1ccccc1S(=O)(=O)N1[C@@H]2c3ccc(-c4cccnc4)c(=O)n3C[C@H]1[C@H](CO)[C@H]2C(=O)O	0	1	x	0	-2	-39
O=C1NC(=O)C(=Cc2ccc(-c3ccc(F)cc3O)o2)C(=O)N1	1	x	7	43*	-14	0
O=C(c1cccnc1)N1Cc2ccccc2-n2nncc2C1	0	18	2	44*	x	x
CCOC(=O)[C@]12Cc3cc(C)ccc3[C@H]1N(C1CCCCC1)C(=O)c1ccccc12	0	u	21	0	x	3
O=C(O)[C@H]1[C@H](CO)[C@H]2Cn3c(ccc(C4=CCCC4)c3=O)[C@@H]1N2C(=O)Cc1ccccn1	0	4	x	x	-2	-20
COc1ccc(-c2ccc3n(c2=O)C[C@H]2[C@H](CO)[C@@H](C(=O)O)[C@@H]3N2C(=O)c2ccccc2F)cc1	0	4	x	0	1	-61
